Screening results from PubChem.
Hits are enriched below; roughly 2.1% of the tested compounds scored in any of these assays.
CHRM5 antagonist – blocks acetylcholine activation of human M5 receptor. CHO-hM5 cells, Fluo-8 calcium fluorescence, ACh EC80. inhibition, % at 3 µM. 360,000 tested, 0.59% active;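 active means inhibition above a per-plate cutoff, the mean of that plate's test compounds plus 3 SD, cut at about 27% in these data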;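 further: 0% = acetylcholine EC80 with DMSO and 100% = DMSO without agonist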
Target sequence (P08912 whole entry, looked up): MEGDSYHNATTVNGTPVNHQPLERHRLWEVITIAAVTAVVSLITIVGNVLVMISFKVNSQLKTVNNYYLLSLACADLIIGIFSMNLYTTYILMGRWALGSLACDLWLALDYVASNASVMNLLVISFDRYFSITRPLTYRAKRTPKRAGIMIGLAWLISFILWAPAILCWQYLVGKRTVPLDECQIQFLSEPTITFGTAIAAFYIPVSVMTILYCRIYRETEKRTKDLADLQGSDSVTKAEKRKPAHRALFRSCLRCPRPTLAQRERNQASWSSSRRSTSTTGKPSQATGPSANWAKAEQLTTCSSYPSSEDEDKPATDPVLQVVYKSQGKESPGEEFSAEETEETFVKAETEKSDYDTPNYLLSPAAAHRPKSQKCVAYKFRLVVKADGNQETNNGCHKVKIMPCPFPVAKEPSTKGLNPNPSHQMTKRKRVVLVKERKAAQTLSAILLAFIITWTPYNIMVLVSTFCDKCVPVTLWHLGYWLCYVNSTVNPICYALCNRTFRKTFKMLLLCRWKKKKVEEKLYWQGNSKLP
M1 ag – agonists of human M1 muscarinic receptor; P11229; CHO-K1 hM1, Fluo-8 calcium fluorescence, agonist mode; 0% DMSO, 100% acetylcholine EC100; activation, % at 3 µM; 360,000 tested, 0.33% active; AID 588814;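 active means activation above the run's mean compound activation plus 3 SD, cut at about 16% in these data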;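 further: peak over basal fluorescence ratio within a 140 s kinetic read after compound addition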
M5 PAM – CHRM5 positive allosteric modulation | P08912 | 360,000 tested, 0.3% active | activation, % at 3 µM | CHO-K1 hM5, Fluo-8 calcium, ACh EC20 PAM; 0% = ACh EC20, 100% = ACh EC100;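 active means activation above the run cutoff, the mean activation of all test compounds plus 3 SD, cut at about 18% in these data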
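Measured by: Fluo-8 calcium fluorescence; material: human M5 receptor in CHO-K1 cells; schedule: Post-acetylcholine fluorescence recording 140 s; benchmarks: low control EC20 acetylcholine (0%), high control EC100 acetylcholine (100%); read-out: Max/basal fluorescence ratio as % of EC20–EC100 ACh window; compound: single dose, 3 µM nominal final test concentration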
CHRM1 PAM – human CHRM1 positive allosteric modulation; P11229; 360,000 tested, 0.088% active; CHO-K1 hM1, Fluo-8 calcium fluorescence, ACh EC20; 0% = ACh EC20, 100% = maximal ACh; activation, % at 3 µM; in the data active means activation above about 19%, passing the limit was not always enough
M5 ag – CHRM5 agonism in calcium assay. CHO-K1 hM5 cells, Fluo-8 calcium fluorescence; 0% DMSO wells, 100% maximal acetylcholine response. activation, % at 3 µM. 360,000 tested, 0.19% active. AID 624037;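 active means activation above the run's mean over test compounds plus 3 SD, cut at about 23% in these data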;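 further: signal is peak over basal fluorescence ratio across the kinetic read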
M1 antag – blocks human M1 muscarinic receptor | P11229 | CHO-K1 hM1, Fluo-8 calcium fluorescence, ACh EC80 antagonist | inhibition, % at 3 µM | 360,000 tested, 1.3% active;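 active means percent inhibition above its own plate's cutoff, namely the mean of that plate's compound wells plus 3 SD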;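 further: peak over basal fluorescence ratio during 140 s after agonist addition; 0% = ACh EC80 plus DMSO and 100% = DMSO alone without agonist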
Active calls of the source: *.

SMILES | CHRM5 antagonist | M1 ag | M5 PAM | CHRM1 PAM | M5 ag | M1 antag
O=C(CN1CCCC1)N1c2ccccc2C=Cc2ccccc21 | 49* | -6 | -34 | -22 | -14 | 90*
CC(=O)Nc1ccc(/C(C)=N/Nc2nc(Nc3cccc4ccccc34)nc(N3CCOCC3)n2)cc1 | 10 | 18* | -5 | 3 | 32* | 11
COCC(=O)Nc1cccc(C(F)(F)F)c1 | -5 | -3 | 3 | 4 | -5 | -8
Clc1ccccc1OCCNc1nc(NCC2CC2)nc2ccsc12 | 30* | -1 | -18 | -18 | 4 | 31
COC(=O)C1=NN(C(=O)c2cccc(Br)c2)C(O)(c2ccc(Cl)cc2)C1 (configuration not stated) | 3 | 42* | -11 | -11 | 16 | 4
CC(C)(C)[C@H]1COC(=O)CC/C=C\C[C@@H](CC(=O)N[C@H](CO)Cc2ccccc2)C(=O)N1 | 3 | -3 | -5 | 9 | 0 | -6
Cc1cc(SCC(=O)NCC2CCCO2)nc2ccccc12 (configuration not stated) | 3 | 2 | 0 | 3 | 23* | 1
CCCCN(C)CCN1C(=O)C2C(C(=O)Nc3cccc(OC)c3)C3C=CC2(O3)C1C(=O)NC1CCCCC1C (configuration not stated) | -7 | -2 | 6 | -3 | -2 | 25
COc1ccc(C(=O)C2CCCN(Cc3nc4ccccc4nc3C)C2)cc1OC (configuration not stated) | -3 | -7 | 0 | 0 | -4 | 2
CCOc1cccc(OCCOCCN(C)Cc2ccccc2)c1 | -5 | -5 | 1 | -9 | -5 | 31*
CC(C)Oc1ccc(S(=O)(=O)N2CCOCC2)cc1NC(=O)c1ccc(N2CCCC2=O)cc1 | 28* | -2 | -12 | -2 | -5 | 9
CCc1ccc(C(=O)CSc2nc(N)cc(=O)[nH]2)cc1 | -9 | -4 | 2 | 4 | 5 | -6
COC(=O)c1ccc(CN2CCCC(CO)(Cc3ccc(F)cc3F)C2)cc1 (configuration not stated) | 10 | 11 | -13 | -18 | -7 | 48*
CC[N+](C)(CC)CCOC(=O)C1c2ccccc2Oc2ccccc21 | 99* | -7 | -18 | -25 | -2 | 97*
Cc1ccc(CNC(=O)c2cccnc2Sc2cccc(Cl)c2)cc1 | -1 | 22* | 5 | 7 | 12 | -6
c1ccc(C(CN2CCCCC2)Oc2ccccn2)cc1 (configuration not stated) | 24 | -5 | -39 | -27 | -11 | 83*
COc1cc(OC)cc(C(=O)N[C@H](C(=O)Nc2cc(F)ccc2C)C(C)C)c1 | 4 | -6 | -1 | 6 | -2 | -4
Cc1c(N=C/C=C/c2ccccc2)c(=O)n(-c2ccccc2)n1C | 27 | -14 | -23 | -31 | -7 | 100*
CC(C)(C)Cc1c(-c2ccc(Cl)cc2)nc2ccc(Br)cn12 | -3 | -6 | -2 | -11 | 3 | 9
CC(C(=O)c1ccc(-c2ccccc2)cc1)[n+]1ccccc1 (configuration not stated) | -5 | -5 | 3 | -8 | -10 | -8
CN(C)c1ccc(/C=C2\Oc3ccc(C#Cc4cccc(N)c4)cc3C2=O)cc1 | 33* | 29* | -27 | -18 | 67* | 35*
O=C(COc1c(F)c(F)cc(F)c1F)NC(=O)NC1CCCC1 | 3 | -6 | -4 | -21 | -6 | 31*
CCO[C@H]1OC(C(=O)NCc2ccccc2)=C[C@@H](c2ccc3c(c2)OCO3)[C@@H]1CCCO | 3 | 18* | -4 | -5 | 25* | 7
O=C(CCCCN1CCCCC1)c1ccccc1 | 10 | -4 | -5 | -3 | -5 | -2
COc1ccc(N2CCN(CC(=O)c3ccccc3)CC2)cc1 | 9 | -4 | -1 | 5 | -3 | -5
COC(=O)C1=CN(Cc2cccs2)C=C(C(=O)OC)C1c1ccc(OC)cc1OC | 27* | -4 | -15 | 1 | -4 | 0
CCOC(=O)c1ccc(CNC(=O)CCC(=O)O)cc1 | -8 | -2 | 4 | 9 | -5 | -14
